From ChEMBL document CHEMBL1156902, “Evaluation of 3,4-dihydroquinazoline-2(1H)-thiones as inhibitors of alpha-MSH-induced melanin production in melanoma B16 cells” (Bioorg Med Chem, 2010)
Active and inactive are the calls of the source. No cut-off for these calls is given here.

Assays:
B16 [1] = experiment: Inhibition of alpha-MSH-induced melanin production in mouse B16 cells after 72 hrs; type: functional, cell-based; conditions: B16, 72 h
Method in brief: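 B16 cells were seeded at 2.5 × 10³ per well and held 24 h at 37 °C in 5% CO₂. They were then stimulated with α-MSH for 72 h plus sample (10 nM in methods; 100 nM in results text). Cells were lysed in 1 N NaOH–10% DMSO at 80 °C. Melanin was read at A405 against a synthetic melanin standard, as the mean of 3–5 independent experiments.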

B16 [2] = experiment: Inhibition of alpha-MSH-induced melanin production in mouse B16 cells at 10 uM after 72 hrs; type: functional; conditions: B16, 72 h
B16 [3] = experiment: Inhibition of alpha-MSH-induced melanin production in mouse B16 cells at 100 uM after 72 hrs; type: functional; conditions: B16, 72 h
[4] = molecular target: T1, Tyrosinase (Mus musculus) (UniProt P11344); experiment: Inhibition of mouse tyrosinase in 48 hrs alpha-MSH-induced mouse B16 cells at 0.3 to 10 uM; type: cell-based
T1 sequence (whole entry): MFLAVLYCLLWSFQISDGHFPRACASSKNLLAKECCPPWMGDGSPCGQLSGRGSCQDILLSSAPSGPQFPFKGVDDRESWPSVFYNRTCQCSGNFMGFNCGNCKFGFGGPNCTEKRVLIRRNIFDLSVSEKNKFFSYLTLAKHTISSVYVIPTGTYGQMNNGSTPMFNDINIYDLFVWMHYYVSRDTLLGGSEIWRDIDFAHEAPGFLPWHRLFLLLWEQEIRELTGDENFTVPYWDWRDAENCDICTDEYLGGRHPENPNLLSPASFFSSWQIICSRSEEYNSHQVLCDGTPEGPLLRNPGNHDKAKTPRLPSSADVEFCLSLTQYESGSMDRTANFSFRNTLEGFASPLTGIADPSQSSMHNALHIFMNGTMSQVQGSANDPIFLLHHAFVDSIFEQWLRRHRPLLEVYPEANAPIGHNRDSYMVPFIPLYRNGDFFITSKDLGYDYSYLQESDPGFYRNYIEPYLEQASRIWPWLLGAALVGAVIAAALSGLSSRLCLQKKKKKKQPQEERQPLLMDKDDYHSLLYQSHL

[5] = molecular target: T1, Tyrosinase (Mus musculus); experiment: Inhibition of mouse tyrosinase in 48 hrs alpha-MSH-induced mouse B16 cells by Western blot analysis; type: cell-based
Method in brief: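 B16 cells were stimulated with α-MSH for 48 h plus compound, then lysed in Tris/NaCl/SDS/NP-40 buffer with protease inhibitors at pH 7.4. Equal protein was run on SDS-PAGE, blotted to PVDF and blocked with milk or BSA. Anti-tyrosinase (1:1000) was applied overnight at 4 °C, with GAPDH (1:5000) as internal control. Detection used an HRP secondary and ECL.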

B16 [6] = experiment: Cytotoxicity against mouse B16 cells assessed as viability at 1 to 30 uM after 72 hrs by MTT assay in presence of alphaMSH; type: cell-based; conditions: b16, 72 h
Method in brief: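 B16 cells were exposed to test compound for 72 h with α-MSH (10 nM). They were then given MTT for 2 h, and the formazan was dissolved in 100% DMSO. Viability was read as optical density at 590 nm.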

SMILES	IC50 (B16 [1]) [µM]	inhibition at 10 µM (B16 [2]) [%]	also measured
O=C1Nc2ccc(Cl)cc2CN1CCc1ccccc1	> 10	18	
Cc1ccc2c(c1)CN(CCc1ccc(Cl)cc1Cl)C(=O)N2	> 10	11	
Cc1ccc(CCN2Cc3cc(Cl)ccc3NC2=O)cc1	> 10	6	
Cc1ccc(CCN2Cc3cc(C)ccc3NC2=O)cc1	> 10	10	
Cc1ccc2c(c1)NC(=O)N(CCc1ccccc1)C2	> 10	24	
Cc1ccc2c(c1)CN(CCc1ccccc1)C(=O)N2	> 10	16	
O=C1Nc2ccc(Cl)cc2CN1CCc1ccc(Cl)cc1	> 10	7	
Cc1ccc2c(c1)CN(CCc1ccc(Cl)cc1)C(=O)N2	> 10	15	
O=c1cc(CO)occ1O [KOJIC ACID]	70		
Cc1ccc2c(c1)CN(CCc1cccc3ccccc13)C(=O)N2	> 10	5	
NC(=O)Nc1ccccc1			inhibition at 100 µM (B16 [3]): 0%
Cc1ccc2c(c1)CN(CCc1ccc(C(C)C)cc1)C(=O)N2	> 10	6	

Continued, in another order:

IC50 (B16 [1]) [µM]	SMILES	inhibition at 10 µM (B16 [2]) [%]	also measured
2.8	S=C1Nc2ccc(Cl)cc2CN1CCc1ccccc1	> 100	
2.7	Cc1ccc(CCN2Cc3cc(C)ccc3NC2=S)cc1	> 100	
9.8	Cc1cccc2c1CN(CCc1ccccc1)C(=O)N2	18	
0.8	Cc1ccc2c(c1)NC(=S)N(CCc1ccccc1)C2	> 100	
1.1	Cc1cccc2c1CN(CCc1ccccc1)C(=S)N2	> 100	
180	OC[C@H]1O[C@@H](Oc2ccc(O)cc2)[C@H](O)[C@@H](O)[C@@H]1O [ARBUTIN]		
2.4	Cc1ccc2c(c1)CN(CCc1cccc3ccccc13)C(=S)N2	> 100	
0.5	Cc1ccc2c(c1)CN(CCc1ccc(Cl)cc1Cl)C(=S)N2	> 100	inhibition [4]: inactive; inhibition [5]: Dose-dependent effect; Activity (B16 [6]): Non-toxic
5.5	Cc1ccc(CCN2Cc3cc(Cl)ccc3NC2=S)cc1	> 100	
4.3	Cc1ccc2c(c1)CN(CCc1ccc(Cl)cc1)C(=S)N2	> 100	
0.8	Cc1ccc2c(c1)CN(CCc1ccccc1)C(=S)N2	> 100	
0.5	Cc1ccc2c(c1)CN(CCc1ccc(C(C)C)cc1)C(=S)N2	> 100	
1.6	S=C1Nc2ccc(Cl)cc2CN1CCc1ccc(Cl)cc1	> 100	
